# Measurements as given in PMC7668563 (International journal of molecular biology (Edmond, Okla.), 2020).
# Assays:
# [1] = target: T1, apo-human transferrin (apo-hTf) (Homo sapiens, UniProt P02787); assay: Fluorescence resonance energy transfer; assay type: binding
# Summary of the method: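 Emission spectrum of 1.0×10−5 mol L−1 apo-hTf and absorption spectrum of 1.0×10−5 mol L−1 test compound were recorded in 20 mM Tris-HCl pH 7.4 at room temperature, 260–450 nm, and their spectral overlap determined. E was calculated from apo-hTf fluorescence without and with equimolar test compound. R0 and donor–acceptor distance r came from Förster equations.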
# [2] = system: human colorectal adenocarcinoma cell line, HT-29; details: read-out: IC50 (±SD), HT-29, ref 82; cited from earlier work
# [3] = system: human breast adenocarcinoma cell line, MCF-7; details: read-out: IC50 (±SD), MCF-7, ref 82; cited from earlier work
# [4] = target: T1, apo-human transferrin (apo-hTf); assay: Thermodynamic parameters of apo-hTf complex formation; assay type: binding
# Summary of the method: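 Ksv values were obtained from apo-hTf fluorescence quenching at pH 7.4 at 296, 303, 310 and 317 K. ΔH°, ΔS° and ΔG° were derived from linear regression of ln(Ksv) vs 1/T (Van't Hoff equation).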
# [5] = target: T1, apo-human transferrin (apo-hTf); assay: Far-UV circular dichroism titration of apo-hTf, secondary structure content
# Summary of the method: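 Apo-hTf (4.0×10−7 mol L−1) in 2 mM Tris-HCl pH 7.4 was titrated with a 1.0×10−3 mol L−1 stock of test compound in Tris-HCl/2% DMSO, to final 0–2.4×10−6 mol L−1. Far-UV CD was recorded from 190–250 nm under nitrogen in a 1.0 cm cell: six scans at 100 nm/min. Baseline was buffer ± DMSO at room temperature. α-Helix was derived from MRE at 208 nm; β-sheet and random coil by the CD-RRG method.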
# [6] = target: T1, apo-human transferrin (apo-hTf); assay: Fluorescence quenching of apo-hTf; assay type: binding; details: for biomolecular quenching rate constant kq: kq=Ksv/τ0; for Stern-Volmer quenching constant Ksv / number of binding sites n: pH 7.4; for quenching association constant Ka: pH 7.4, modified Stern-Volmer
# Summary of the method: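 Intrinsic fluorescence of apo-hTf in Tris-HCl pH 7.4 was titrated with test compound (Tris-HCl/2% DMSO). Conditions: excitation 280 nm, emission 290–500 nm, slits 10/5 nm, 1.0 cm quartz cell, at 296, 303, 310 and 317 K, triplicate titrations. Intensities were corrected for inner filter effect using absorbances at excitation and emission wavelengths. Ksv came from Stern-Volmer plots of F0/F vs [Q]; kq = Ksv/τ0 (τ0 ~1.0×10−8); Ka and n came from the modified Stern-Volmer equation.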
# [7] = target: T1, apo-human transferrin (apo-hTf); assay: UV-Vis absorbance titration of apo-hTf; assay type: binding
# T1 sequence (P02787 20-698): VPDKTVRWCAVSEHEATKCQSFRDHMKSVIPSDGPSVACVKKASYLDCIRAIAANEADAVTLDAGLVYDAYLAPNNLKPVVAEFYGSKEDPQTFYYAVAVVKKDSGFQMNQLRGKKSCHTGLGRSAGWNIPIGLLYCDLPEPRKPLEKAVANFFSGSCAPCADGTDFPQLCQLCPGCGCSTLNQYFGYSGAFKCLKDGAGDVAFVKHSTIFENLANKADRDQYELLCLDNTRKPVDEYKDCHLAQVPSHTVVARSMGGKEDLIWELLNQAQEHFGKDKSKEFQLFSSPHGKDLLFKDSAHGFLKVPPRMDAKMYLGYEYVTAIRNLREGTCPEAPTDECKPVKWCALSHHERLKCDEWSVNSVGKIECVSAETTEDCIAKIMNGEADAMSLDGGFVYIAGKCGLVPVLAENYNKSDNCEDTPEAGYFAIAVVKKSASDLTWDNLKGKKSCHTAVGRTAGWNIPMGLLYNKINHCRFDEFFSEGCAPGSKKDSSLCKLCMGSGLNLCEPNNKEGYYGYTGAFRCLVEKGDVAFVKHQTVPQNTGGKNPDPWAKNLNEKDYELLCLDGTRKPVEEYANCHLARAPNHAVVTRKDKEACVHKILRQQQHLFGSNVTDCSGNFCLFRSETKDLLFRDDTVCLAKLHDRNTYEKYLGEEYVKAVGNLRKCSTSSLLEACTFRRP
smiles,measurement,setting,value
"[Cl-].[Cl-].[Ti+4].c1cc[cH-]c1.c1cc[cH-]c1 [Cp2TiCl2, titanocene dichloride]",Förster critical energy transfer distance R0,"[1]; k^2=2/3, n=1.336, ØD=0.118",5.03 nm
same,binding distance r (donor-acceptor),"[1]; k^2=2/3, n=1.336, ØD=0.118",6.77 nm
same,efficiency of energy transfer E,"[1]; room temperature, 1.0×10^−5 mol L^−1 each",0.144
same,IC50,[2],413 µM
same,IC50,[3],570 µM
same,∆G°,[4]; 296 K,-4.316 kcal/mol
same,∆G°,[4]; 303 K,-4.465 kcal/mol
same,∆G°,[4]; 310 K,-4.613 kcal/mol
same,∆G°,[4]; 317 K,-4.761 kcal/mol
same,∆H°,"[4]; pH 7.4, from Ksv at 296-317 K",1.94 kcal/mol
same,∆S°,"[4]; pH 7.4, from Ksv at 296-317 K",88.48 J/mol K
same,other secondary structure content of apo-hTf,[5]; compound concentration 0.4 (M),18.9%
same,random coil content of apo-hTf,[5]; compound concentration 0.4 (M),33.8%
same,α-helix content of apo-hTf,[5]; compound concentration 0.4 (M),29.3%
same,β-sheet content of apo-hTf,[5]; compound concentration 0.4 (M),18%
same,other secondary structure content of apo-hTf,[5]; compound concentration 0.8 (M),18.9%
same,random coil content of apo-hTf,[5]; compound concentration 0.8 (M),33.8%
same,α-helix content of apo-hTf,[5]; compound concentration 0.8 (M),29.1%
same,β-sheet content of apo-hTf,[5]; compound concentration 0.8 (M),18.2%
same,other secondary structure content of apo-hTf,[5]; compound concentration 1.2 (M),18.8%
same,random coil content of apo-hTf,[5]; compound concentration 1.2 (M),33.9%
same,α-helix content of apo-hTf,[5]; compound concentration 1.2 (M),29%
same,β-sheet content of apo-hTf,[5]; compound concentration 1.2 (M),18.3%
same,other secondary structure content of apo-hTf,[5]; compound concentration 1.6 (M),18.9%
same,random coil content of apo-hTf,[5]; compound concentration 1.6 (M),33.9%
same,α-helix content of apo-hTf,[5]; compound concentration 1.6 (M),28.8%
same,β-sheet content of apo-hTf,[5]; compound concentration 1.6 (M),18.4%
same,other secondary structure content of apo-hTf,[5]; compound concentration 2 (M),18.9%
same,random coil content of apo-hTf,[5]; compound concentration 2 (M),34%
same,α-helix content of apo-hTf,[5]; compound concentration 2 (M),28.6%
same,β-sheet content of apo-hTf,[5]; compound concentration 2 (M),18.5%
same,other secondary structure content of apo-hTf,[5]; compound concentration 2.4 (M),19%
same,random coil content of apo-hTf,[5]; compound concentration 2.4 (M),34%
same,α-helix content of apo-hTf,[5]; compound concentration 2.4 (M),28.4%
same,β-sheet content of apo-hTf,[5]; compound concentration 2.4 (M),18.6%
same,biomolecular quenching rate constant kq,[6]; 296 K,1.53e+11 M⁻¹ s⁻¹
same,Stern-Volmer quenching constant Ksv,[6]; 296 K,1530 M⁻¹
same,number of binding sites n,[6]; 296 K,1.11
same,quenching association constant Ka,[6]; 296 K,4500 M⁻¹
same,biomolecular quenching rate constant kq,[6]; 303 K,1.68e+11 M⁻¹ s⁻¹
same,Stern-Volmer quenching constant Ksv,[6]; 303 K,1680 M⁻¹
same,number of binding sites n,[6]; 303 K,1.09
same,quenching association constant Ka,[6]; 303 K,4100 M⁻¹
same,biomolecular quenching rate constant kq,[6]; 310 K,1.76e+11 M⁻¹ s⁻¹
same,Stern-Volmer quenching constant Ksv,[6]; 310 K,1760 M⁻¹
same,number of binding sites n,[6]; 310 K,1.07
same,quenching association constant Ka,[6]; 310 K,3600 M⁻¹
same,biomolecular quenching rate constant kq,[6]; 317 K,1.93e+11 M⁻¹ s⁻¹
same,Stern-Volmer quenching constant Ksv,[6]; 317 K,1930 M⁻¹
same,number of binding sites n,[6]; 317 K,1.05
same,quenching association constant Ka,[6]; 317 K,3100 M⁻¹
same,Ka at 280 nm,[7]; absorbance at 280 nm,2890 M⁻¹
same,"Association constants, Ka, 280 nm","[7]; absorbance of apo-hTf at 280 nm, pH 7.4",2.89 10^3 M^−1
